Source: ChEMBL document CHEMBL1156948, “Statistical molecular design of a focused salicylidene acylhydrazide library and multivariate QSAR of inhibition of type III secretion in the Gram-negative bacterium Yersinia” (Bioorg Med Chem, 2010)
Active and inactive are the calls of the source.

tested on: Yersinia pseudotuberculosis YPIII; assay: Inhibition of T3S in Yersinia pseudotuberculosis YPIII expressing yopE-luxAB at 12.5 uM after 3 hrs by luciferase reporter gene assay; conditions: not given
Procedure, shortened: (§1)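 Strain YPIII pIB102 (yopE-luxAB) grown overnight at room temperature in BHI with 5 mM EGTA and 20 mM MgCl2 (calcium depletion), adjusted to OD600 0.088–0.095. Compound added from DMSO at 1.56–200 µM final (eight concentrations). Shaken 1 h at room temperature, then 2 h at 37 °C. Decanal added and light emission read immediately. Triplicates, repeated at least three times.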

| SMILES | inhibition [%] |
| --- | --- |
| CC(C)(C)c1ccc(O)c(/C=N/NC(=O)c2ccc(Br)cc2)c1 | 29 |
| O=C(N/N=C/c1ccc(Cl)cc1O)c1ccncc1 | 4 |
| O=C(N/N=C/c1ccc(Cl)cc1O)c1ccc(Br)cc1 | 26 |
| O=C(N/N=C/c1cc(F)cc(Cl)c1O)c1cc(Cl)cc(Cl)c1 | 10 |
| O=C(N/N=C/c1cc(Cl)cc(Cl)c1O)c1ccccc1[N+](=O)[O-] | 4 |

tested on: Escherichia coli; assay: Antibacterial activity against Escherichia coli DH5[alpha] at 50 uM after 23 hrs by broth dilution assay; type: functional, organism-based; conditions: not given
Procedure, shortened: (§2)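 Overnight LB culture of E. coli DH5α grown at 37 °C, diluted to OD600 0.1 in LB with 2.5 mM CaCl2; compound added from DMSO stock to final 50 or 100 µM. Incubated at 37 °C with absorbance at 595 nm followed over 23 h.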

| SMILES | Activity |
| --- | --- |
| CC(C)(C)c1ccc(O)c(/C=N/NC(=O)c2ccc(Br)cc2)c1 | inactive |
| O=C(N/N=C/c1ccc(Cl)cc1O)c1ccncc1 | inactive |
| O=C(N/N=C/c1ccc(Cl)cc1O)c1ccc(Br)cc1 | inactive |
| O=C(N/N=C/c1cc(F)cc(Cl)c1O)c1cc(Cl)cc(Cl)c1 | inactive |
| O=C(N/N=C/c1cc(Cl)cc(Cl)c1O)c1ccccc1[N+](=O)[O-] | inactive |

tested on: Yersinia pseudotuberculosis YPIII; assay: Inhibition of T3S in Yersinia pseudotuberculosis YPIII expressing yopE-luxAB at 1.56 uM after 3 hrs by luciferase reporter gene assay; conditions: not given; procedure, shortened: as §1

| SMILES | inhibition [%] |
| --- | --- |
| CC(C)(C)c1ccc(O)c(/C=N/NC(=O)c2ccc(Br)cc2)c1 | 4 |
| O=C(N/N=C/c1ccc(Cl)cc1O)c1ccncc1 | 5 |
| O=C(N/N=C/c1ccc(Cl)cc1O)c1ccc(Br)cc1 | -6 |
| O=C(N/N=C/c1cc(F)cc(Cl)c1O)c1cc(Cl)cc(Cl)c1 | -10 |
| O=C(N/N=C/c1cc(Cl)cc(Cl)c1O)c1ccccc1[N+](=O)[O-] | -4 |

tested on: Yersinia pseudotuberculosis; assay: Antibacterial activity against Yersinia pseudotuberculosis expressing pIB102 at 50 uM after 23 hrs by broth dilution assay; type: functional, organism-based; conditions: not given
Procedure, shortened: (§3)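 Wild-type pIB102 grown overnight in LB at room temperature, diluted to OD600 = 0.1 in LB with 2.5 mM CaCl2. Compound added from DMSO stock to final 50 and 100 µM. Incubated at 37 °C with absorbance at 595 nm read over 23 h.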

| SMILES | Activity |
| --- | --- |
| CC(C)(C)c1ccc(O)c(/C=N/NC(=O)c2ccc(Br)cc2)c1 | inactive |
| O=C(N/N=C/c1ccc(Cl)cc1O)c1ccncc1 | inactive |
| O=C(N/N=C/c1ccc(Cl)cc1O)c1ccc(Br)cc1 | inactive |
| O=C(N/N=C/c1cc(F)cc(Cl)c1O)c1cc(Cl)cc(Cl)c1 | inactive |
| O=C(N/N=C/c1cc(Cl)cc(Cl)c1O)c1ccccc1[N+](=O)[O-] | inactive |

tested on: Escherichia coli; assay: Antibacterial activity against Escherichia coli DH5[alpha] at 100 uM after 23 hrs by broth dilution assay; type: functional, organism-based; conditions: not given; procedure, shortened: as §2

| SMILES | Activity |
| --- | --- |
| CC(C)(C)c1ccc(O)c(/C=N/NC(=O)c2ccc(Br)cc2)c1 | inactive |
| O=C(N/N=C/c1ccc(Cl)cc1O)c1ccncc1 | inactive |
| O=C(N/N=C/c1ccc(Cl)cc1O)c1ccc(Br)cc1 | inactive |
| O=C(N/N=C/c1cc(F)cc(Cl)c1O)c1cc(Cl)cc(Cl)c1 | inactive |
| O=C(N/N=C/c1cc(Cl)cc(Cl)c1O)c1ccccc1[N+](=O)[O-] | inactive |

tested on: Yersinia pseudotuberculosis YPIII; assay: Inhibition of T3S in Yersinia pseudotuberculosis YPIII expressing yopE-luxAB at 100 uM after 3 hrs by luciferase reporter gene assay; conditions: not given; procedure, shortened: as §1

| SMILES | inhibition [%] |
| --- | --- |
| CC(C)(C)c1ccc(O)c(/C=N/NC(=O)c2ccc(Br)cc2)c1 | 34 |
| O=C(N/N=C/c1ccc(Cl)cc1O)c1ccncc1 | 96 |
| O=C(N/N=C/c1ccc(Cl)cc1O)c1ccc(Br)cc1 | 22 |
| O=C(N/N=C/c1cc(F)cc(Cl)c1O)c1cc(Cl)cc(Cl)c1 | 24 |
| O=C(N/N=C/c1cc(Cl)cc(Cl)c1O)c1ccccc1[N+](=O)[O-] | 88 |

tested on: Yersinia pseudotuberculosis YPIII; assay: Inhibition of T3S in Yersinia pseudotuberculosis YPIII expressing yopE-luxAB at 6.25 uM after 3 hrs by luciferase reporter gene assay; conditions: not given; procedure, shortened: as §1

| SMILES | inhibition [%] |
| --- | --- |
| CC(C)(C)c1ccc(O)c(/C=N/NC(=O)c2ccc(Br)cc2)c1 | 19 |
| O=C(N/N=C/c1ccc(Cl)cc1O)c1ccncc1 | 3 |
| O=C(N/N=C/c1ccc(Cl)cc1O)c1ccc(Br)cc1 | 14 |
| O=C(N/N=C/c1cc(F)cc(Cl)c1O)c1cc(Cl)cc(Cl)c1 | 12 |
| O=C(N/N=C/c1cc(Cl)cc(Cl)c1O)c1ccccc1[N+](=O)[O-] | 8 |

tested on: Yersinia pseudotuberculosis YPIII; assay: Inhibition of T3S in Yersinia pseudotuberculosis YPIII expressing yopE-luxAB at 200 uM after 3 hrs by luciferase reporter gene assay; conditions: not given; procedure, shortened: as §1

| SMILES | inhibition [%] |
| --- | --- |
| CC(C)(C)c1ccc(O)c(/C=N/NC(=O)c2ccc(Br)cc2)c1 | 37 |
| O=C(N/N=C/c1ccc(Cl)cc1O)c1ccncc1 | 95 |
| O=C(N/N=C/c1ccc(Cl)cc1O)c1ccc(Br)cc1 | 10 |
| O=C(N/N=C/c1cc(F)cc(Cl)c1O)c1cc(Cl)cc(Cl)c1 | 13 |
| O=C(N/N=C/c1cc(Cl)cc(Cl)c1O)c1ccccc1[N+](=O)[O-] | 92 |

tested on: Yersinia pseudotuberculosis YPIII; assay: Inhibition of T3S in Yersinia pseudotuberculosis YPIII expressing yopE-luxAB at 25 uM after 3 hrs by luciferase reporter gene assay; conditions: not given; procedure, shortened: as §1

| SMILES | inhibition [%] |
| --- | --- |
| CC(C)(C)c1ccc(O)c(/C=N/NC(=O)c2ccc(Br)cc2)c1 | 34 |
| O=C(N/N=C/c1ccc(Cl)cc1O)c1ccncc1 | 27 |
| O=C(N/N=C/c1ccc(Cl)cc1O)c1ccc(Br)cc1 | 29 |
| O=C(N/N=C/c1cc(F)cc(Cl)c1O)c1cc(Cl)cc(Cl)c1 | 11 |
| O=C(N/N=C/c1cc(Cl)cc(Cl)c1O)c1ccccc1[N+](=O)[O-] | 18 |

tested on: Chlamydia trachomatis; assay: Antibacterial activity against Chlamydia trachomatis infected in human HeLa 229 cells after 35 hrs by fluorescence microscopy; type: functional; conditions: not given
Procedure, shortened: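 HeLa 229 monolayers infected with C. trachomatis serovar L2, MOI 0.3; compounds diluted in RPMI 1640 with 10% FCS, 2 mM L-glutamine, 8 µg/mL gentamicin (DMSO final 1%) added 1 h post-infection at 50, 25, 12.5, 6.25, 3.13 µM. 35 h at 37 °C, 5% CO2; methanol fixation, immunostaining, fluorescence microscopy at 200×. MIC = lowest concentration with no intracellular inclusions; duplicates, ≥3 occasions.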

| SMILES | MIC |
| --- | --- |
| O=C(N/N=C/c1ccc(Cl)cc1O)c1ccncc1 | inactive |

tested on: not listed separately; assay: Cytotoxicity against human HeLa 229 cells assessed as cell viability at 25 uM after 28 hrs using resazurin staining by fluorescence microscopy; type: cell-based; conditions: read-out: Activity
Procedure, shortened: (§4)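 HeLa 229 viability measured at 50 and 25 µM using resazurin added 4 h before read-out; cell-free wells with medium plus compound exclude chemical reduction of resazurin. Scored relative to DMSO control, plus microscopic scoring; non-toxic defined as at least 70% viability versus control. Triplicates, repeated at least three times.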

| SMILES | viability at 28 h, 25 µM [%] |
| --- | --- |
| O=C(N/N=C/c1ccc(Cl)cc1O)c1ccncc1 | 72 |

tested on: Yersinia pseudotuberculosis; assay: Antibacterial activity against Yersinia pseudotuberculosis expressing pIB102 at 100 uM after 23 hrs by broth dilution assay; type: functional, organism-based; conditions: not given; procedure, shortened: as §3

| SMILES | Activity |
| --- | --- |
| CC(C)(C)c1ccc(O)c(/C=N/NC(=O)c2ccc(Br)cc2)c1 | inactive |
| O=C(N/N=C/c1ccc(Cl)cc1O)c1ccncc1 | inactive |
| O=C(N/N=C/c1ccc(Cl)cc1O)c1ccc(Br)cc1 | inactive |
| O=C(N/N=C/c1cc(F)cc(Cl)c1O)c1cc(Cl)cc(Cl)c1 | inactive |
| O=C(N/N=C/c1cc(Cl)cc(Cl)c1O)c1ccccc1[N+](=O)[O-] | inactive |

tested on: Yersinia pseudotuberculosis YPIII; assay: Inhibition of T3S in Yersinia pseudotuberculosis YPIII expressing yopE-luxAB at 50 uM after 3 hrs by luciferase reporter gene assay; conditions: not given; procedure, shortened: as §1

| SMILES | inhibition [%] |
| --- | --- |
| CC(C)(C)c1ccc(O)c(/C=N/NC(=O)c2ccc(Br)cc2)c1 | 39 |
| O=C(N/N=C/c1ccc(Cl)cc1O)c1ccncc1 | 84 |
| O=C(N/N=C/c1ccc(Cl)cc1O)c1ccc(Br)cc1 | 27 |
| O=C(N/N=C/c1cc(F)cc(Cl)c1O)c1cc(Cl)cc(Cl)c1 | 19 |
| O=C(N/N=C/c1cc(Cl)cc(Cl)c1O)c1ccccc1[N+](=O)[O-] | 61 |

tested on: not listed separately; assay: Cytotoxicity against human HeLa 229 cells assessed as cell viability at 50 uM after 28 hrs using resazurin staining by fluorescence microscopy; type: cell-based; conditions: read-out: Activity; procedure, shortened: as §4

| SMILES | viability at 28 h, 50 µM [%] |
| --- | --- |
| O=C(N/N=C/c1ccc(Cl)cc1O)c1ccncc1 | 67 |

tested on: Yersinia pseudotuberculosis YPIII; assay: Inhibition of T3S in Yersinia pseudotuberculosis YPIII expressing yopE-luxAB at 3.13 uM after 3 hrs by luciferase reporter gene assay; conditions: not given; procedure, shortened: as §1

| SMILES | inhibition [%] |
| --- | --- |
| CC(C)(C)c1ccc(O)c(/C=N/NC(=O)c2ccc(Br)cc2)c1 | 0 |
| O=C(N/N=C/c1ccc(Cl)cc1O)c1ccncc1 | -1 |
| O=C(N/N=C/c1ccc(Cl)cc1O)c1ccc(Br)cc1 | 11 |
| O=C(N/N=C/c1cc(F)cc(Cl)c1O)c1cc(Cl)cc(Cl)c1 | 4 |
| O=C(N/N=C/c1cc(Cl)cc(Cl)c1O)c1ccccc1[N+](=O)[O-] | 16 |
